Screens (PubChem)
Only a selection was taken, and hits are over-represented in it overall.
NLRP3 yeast inh: blocks the NALP3 inflammasome reconstituted in yeast; Yeast reconstituted NLRP3/ASC/caspase-1, beta-gal luminescence, 24 h; inhibition, % at 10 µM; 330,000 tested, 0.39% active;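 active means inhibition of 50% or more; inactive means inhibition below 50%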;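 further: plate controls were induced DMSO wells for no effect and uninduced yeast grown without galactose for full effect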
NALP1 yeast inh: blocks the NALP1 inflammasome reconstituted in yeast; inhibition, % at 10 µM; AID 2071; 280,000 tested, 0.61% active; S. cerevisiae NALP1/ASC/caspase-1 growth, X-gal OD620, 72 h; in the data active means inhibition mostly above about 24%, no sharp cut-off; inactive means mostly below about 32%
L major viab: reduces viability of Leishmania major promastigotes | resazurin fluorescence viability | inhibition, % at 10 µM | 200,000 tested, 9% active | AID 1063; in the data active means inhibition above about 50%;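 further: promastigotes grown with compound for 44 hours at 28 °C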
Calb FLC: affects C. albicans growth with fluconazole. C. albicans CaCi-2 + fluconazole, Alamar Blue growth, 48 h. growth inhibition, % (test concentration not listed). 300,000 tested, 0.57% active. AID 1979;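 active means growth inhibition above about 58% in most replicates, limit read from the data, passing the limit was not always enough; inconclusive means exactly half the replicates above a set limit; inactive means most replicates below a set limit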;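 further: all wells also contain fluconazole at 8 µg/ml as a sub-toxic cotreatment; 0% = median of DMSO wells and 100% = median of geldanamycin control wells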
T cruzi inh: blocks replication of Trypanosoma cruzi. inhibition, % (test concentration not listed). T. cruzi beta-gal in NIH3T3, luminescence, 90 h. 300,000 tested, 1.4% active. AID 1885;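 active means mean inhibition across valid replicates above about 55%, limit read from the data; inconclusive means mean below that limit but half or more replicates reach it; inactive means mean below it, under half of replicates reach it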;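 further: signal also drops with host cell toxicity which is not excluded here; 0% = plate median of DMSO wells and 100% = zero luminescence signal; higher percent means less beta-gal luminescence so fewer parasites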
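System – NIH/3T3 host cells with β-galactosidase reporter T. cruzi · Doses – single 50 nL compound addition per well in DMSO · Reagent – 5000 T. cruzi trypomastigotes/well · Medium – Low-serum DMEM with 2% FBS · Timing – ≥90 h infection period, 3 h prior cell attachment · Evaluation – parasite load inhibition, % · Technique – GalScreen luminescence, 60 min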
PolyA inh: blocks polyadenylation in yeast reporter cells. S. cerevisiae SKY197-pL101 polyadenylation reporter, beta-gal luminescence; efflux-impaired pdr1/pdr3 knockout yeast; score 100 = 6 SD above DMSO. activity score, % at 12 µM. 300,000 tested, 0.02% active. AID 1875;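 active means lowest replicate activity score at least 50, where 100 means six control SD above control mean; inconclusive means lowest score under 50 but half or more replicates reach 50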;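 further: yeast exposed to compound for 9 h at 30 °C; higher score means more reporter readthrough which indicates perturbed polyadenylation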
Active calls of the source: *; ? = inconclusive; / = no result shown.

SMILES	NLRP3 yeast inh	NALP1 yeast inh	L major viab	Calb FLC	T cruzi inh	PolyA inh
COc1ccc(-c2noc(-c3ccc4c(c3)OCO4)n2)cc1	9	2	-2	20	3	-7
Cc1cccc(NC(=O)c2cccc(Cn3cc(Br)c([N+](=O)[O-])n3)c2)c1C	11	15	9	1	58*	-6
COC(=O)c1c(NC(=O)COC(=O)CCc2ccc(S(=O)(=O)N3CCOCC3)cc2)sc2c1CCC2	15	24	0	-3	5	4
CC(=O)N1CCN(S(=O)(=O)c2ccc(S(=O)(=O)NC3CCCCC3)cc2)CC1	17	5	/	1	-10	21
Cn1cccc1CC(=O)NNC(=S)NC(=O)c1ccccc1Br	13	-9	-4	47	-17	-2
COc1cccc(C2C3=C(CCCC3=O)NC3=C2C(=O)c2ccccc23)c1 (configuration not stated)	-8	-14	13	35	-5	-1
O=C(CN1CCCC1)N1CCCC(c2ccc(F)cc2)c2ccc(F)cc21 (configuration not stated)	20	36	23	-17	18	24
COc1ccc(OCCN2CCN(C3CC(=O)N(CCC(C)C)C3=O)CC2)cc1 (configuration not stated)	9	-19	92*	-7	33	-17
CCOC(=O)CNC(=O)c1ccc(SCC)cc1	3	-13	/	1	-3	-4
Cc1ccc(S(=O)(=O)c2c(N)n(/N=C/c3ccco3)c3nc4ccccc4nc23)cc1	13	4	59*	?	78*	-12
O=C(N/N=C/c1cn(-c2ccccc2)nc1-c1cc2ccccc2o1)c1cccnc1	22	29	97*	19	-2	-4
C=CCOc1ccccc1CNc1ccc2c(c1)OCCO2	26	-10	40	-10	73*	-2
OC1(c2cccc(F)c2)CCN(Cc2ccncc2)CC1	7	22	94*	2	-21	-11
CC(C)Oc1cccc(C(=O)C2CCCN(Cc3cnc(N4CCCC4)s3)C2)c1 (configuration not stated)	24	0	37	-41	82*	-2
Cc1cccc(N(C)S(=O)(=O)c2ccc3[nH]c(=O)c(=O)[nH]c3c2)c1	5	6	-6	-12	-22	4
COc1ccc(NC(=O)C(=O)NCCC2=CCCCC2)c(OC)c1	10	38	55*	-1	-4	9
C/C(=N\Nc1cccc(C(=O)O)c1)c1ccc(Cl)s1	21	10	14	78*	-2	25
CCCCc1ccc(NC(=S)NCc2cccc(OC)c2)cc1	13	0	10	-8	56*	-23
O=C(c1ccc(F)cc1F)N1CCN(S(=O)(=O)c2ccc3c(c2)OCCO3)CC1	18	/	/	/	/	/
Oc1ccc(C2=NN(c3ccccc3)C(c3ccc(F)cc3)C2)cc1 (configuration not stated)	9	-8	/	-8	40	-5
CC(C)(C)c1ccc(-n2ncc3c2CCCC3NC(=O)C2(C(N)=O)CC2)cc1 (configuration not stated)	0	5	/	-9	-8	?
CC(C)COc1cccc(C(=O)NC(=S)Nc2cccc(NC(=O)c3ccccc3Cl)c2)c1	14	26	80*	-15	30	-16
CC(c1ccc2c(c1)OCO2)n1c(=S)[nH]c2ccccc2c1=O (configuration not stated)	5	/	/	/	/	/
COc1ccccc1C(C)NCC(=O)Nc1ccccc1C(F)(F)F (configuration not stated)	3	28	60*	-5	0	14
CCCCC(=O)NC(=S)Nc1cccc(NC(=O)c2ccccc2)c1	7	25	98*	42	4	-7
SMILES	NLRP3 yeast inh	NALP1 yeast inh	L major viab	Calb FLC	T cruzi inh	PolyA inh
COc1ccc(NC(=O)/C(=C/c2ccc(OC(C)=O)c(OC)c2)NC(C)=O)cc1	-6	11	1	-2	8	7
O=c1c2ccccc2nc(SCc2ccc([N+](=O)[O-])cc2)n1-c1ccccc1	-4	15	54*	5	34	-4
Cc1ccc(SCCNC(=O)c2ccc(C)c(S(=O)(=O)Nc3cccc(C)c3)c2)cc1	16	8	78*	16	51	-14
Cc1nc2ccc(NC(=O)Cc3ccc4c(c3)OCCO4)cc2s1	15	31	-3	3	3	84*
Cc1ccc(-c2c[n+]3c(n2-c2ccccc2)CCC3)cc1	-9	0	/	-8	55*	-2
CNC(=S)N1N=C(c2ccc(OC)cc2)CC1c1ccc(Cl)cc1Cl (configuration not stated)	6	26	100*	3	?	-56
O=C(c1cccs1)N1CCN(S(=O)(=O)c2cccc(Cl)c2Cl)CC1	23	/	/	/	/	/
CC(C)[C@H](Nc1ccc(S(=O)(=O)N2CCOCC2)cc1[N+](=O)[O-])C(=O)OCC(=O)N(C(C)C)C(C)C	17	30	82*	2	8	-20
Cc1ccccc1C(=O)Nc1ccccc1C(=O)NC1CC1	9	14	/	10	-4	1
CC(C)(C)c1ccc(C(=O)NCCC(=O)NC2=NCCS2)cc1	12	/	/	/	/	/
O=C(N/N=C/c1cccs1)c1[nH]ncc1Br	6	17	/	-15	13	13
O=c1oc2ccccc2c(Cl)c1CN1CCCCC1	22	0	14	-8	39	-2
Cc1cc(N)n2nc(C)c(-c3ccc(Cl)cc3)c2n1	20	33*	33	4	2	-18
CNc1nc(-c2ccccn2)nnc1-c1ccccc1	7	5	99*	-22	6	-1
CN1CCN(C(c2ccccn2)c2cc(Cl)c3cccnc3c2O)CC1 (configuration not stated)	37	14	-1	101*	?	-18
O=C(O)CCCN=Cc1c(O)c2ccccc2oc1=O	8	2	-7	-5	-4	10
COc1cc(C(=O)OC(C)CN2C(C)CCCC2C)cc(OC)c1OC (configuration not stated)	14	-7	/	17	-4	-11
CN1CCN(c2ncnc3sc(-c4ccccc4)cc23)CC1	18	14	14	-7	74*	13
COc1ccc(-n2ccnc(SCC(=O)NCc3ccccc3Cl)c2=O)cc1	11	19	/	?	-22	-13
CCOP(=O)(OCC)c1nc(-c2cccc3ccccc23)oc1NCc1ccccc1	-3	34	-4	-18	3	-13
